Data on one compound can be found in ChEMBL document CHEMBL5104213, “Evaluation of the effect of a cell penetrating peptide (TAT) towards tailoring the targeting efficacy and tumor uptake of porphyrin” (RSC Med Chem, 2022).

SMILES strings stand for the structures. Active and inactive are the calls of the source. No cut-off for these calls is given here.

Series [1] can be described thus: Drug uptake in tumor of iv dosed Swiss mouse infected with mouse HSDM1C1 cells administered with radiolabeled Gallium-68 measured after 60 mins. It counts as ADME, organism-based, Neoplasm. To be noted: in vivo, 1 h. The gist of the method: (§1)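 Fibrosarcoma grown from ~10⁶ HSDM1C1 cells injected subcutaneously on the dorsum, used at ~1 cm tumour diameter; 20–25 g Swiss mice. ⁶⁸Ga-labelled, Sep-Pak-purified preparation (~100 μCi, 3.7 MBq, 150 μL, saline) given i.v. via tail vein. Killed by CO₂ at 30 or 60 min, n = 3; blood by cardiac puncture, organs excised, washed, weighed and counted by NaI(Tl); % IA per g.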

The nature of series [2]: Drug uptake in spleen of iv dosed Swiss mouse infected with mouse HSDM1C1 cells administered with radiolabeled Gallium-68 measured after 30 mins. It counts as ADME, organism-based. To be noted: in vivo, 0.5 h. The gist of the method: as §1
The subject of series [3] is A549. The series is described as follows: Cytotoxicity against human A549 cells assessed as cell growth inhibition at 0.5 uM incubated for 24 hrs under light exposure by MTT assay. It counts as functional, cell-based. In outline: (§2)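 A549 plated as for MTT, incubated with compound (0.5 or 1 μM) for 6 h, then irradiated by LED at 42 W m⁻² for 90 min (0.02 kJ cm⁻²). Cells then held 18 h at room temperature and assayed by MTT. Controls were light without compound and compound without light.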
(In general: Tetrazolium dyes change colour on reduction, which living cells bring about.)

Series [4] in a line: Drug uptake in liver of iv dosed Swiss mouse infected with mouse HSDM1C1 cells administered with radiolabeled Gallium-68 measured after 30 mins. It counts as ADME, organism-based. To be noted: in vivo, 0.5 h. The gist of the method:
as §1

Series [5] is described as follows: Octanol-water partition coefficient, logP of the compound. The format is physicochemical. The gist of the method: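 ⁶⁸Ga-labelled preparation (100 μL) added to octanol (1.0 mL) and water (900 μL), mixed, centrifuged 2500 rpm for 5 min. Aliquots of each layer counted by NaI(Tl); log P taken as log of organic/aqueous count ratio.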
Series [6] in a line: Drug uptake in kidney of iv dosed Swiss mouse infected with mouse HSDM1C1 cells administered with radiolabeled Gallium-68 measured after 60 mins. To be noted: in vivo, 1 h. It counts as ADME, organism-based. The gist of the method:
as §1

The nature of series [7]: Drug uptake in liver of iv dosed Swiss mouse infected with mouse HSDM1C1 cells administered with radiolabeled Gallium-68 measured after 60 mins. To be noted: in vivo, 1 h. It counts as ADME, organism-based. In outline:
as §1

Series [8] in a line: Drug uptake in lung of iv dosed Swiss mouse infected with mouse HSDM1C1 cells administered with radiolabeled Gallium-68 measured after 30 mins. It counts as ADME, organism-based. To be noted: in vivo, 0.5 h. In outline: as §1
Series [9] is described as follows: Drug uptake in lung of iv dosed Swiss mouse infected with mouse HSDM1C1 cells administered with radiolabeled Gallium-68 measured after 60 mins. The format is ADME, organism-based. To be noted: in vivo, 1 h. The gist of the method: as §1
The nature of series [10]: Drug uptake in spleen of iv dosed Swiss mouse infected with mouse HSDM1C1 cells administered with radiolabeled Gallium-68 measured after 60 mins. It counts as ADME, organism-based. To be noted: in vivo, 1 h. The gist of the method: as §1
Series [11] can be described thus: Drug uptake in tumor of iv dosed Swiss mouse infected with mouse HSDM1C1 cells administered with radiolabeled Gallium-68 measured after 30 mins. The format is ADME, organism-based, Neoplasm. To be noted: in vivo, 0.5 h. In outline:
as §1

The nature of series [12]: Drug uptake in kidney of iv dosed Swiss mouse infected with mouse HSDM1C1 cells administered with radiolabeled Gallium-68 measured after 30 mins. It counts as ADME, organism-based. To be noted: in vivo, 0.5 h. In outline: as §1
Series [13] is described as follows: Drug uptake in blood of iv dosed Swiss mouse infected with mouse HSDM1C1 cells administered with radiolabeled Gallium-68 measured after 60 mins. To be noted: in vivo, 1 h. The format is ADME, organism-based. In outline: as §1
Series [14] deals with A549. As to the kind of experiment: Cytotoxicity against human A549 cells assessed as cell growth inhibition at 0.5 to 10 uM incubated for 24 hrs under dark condition by MTT assay. The format is functional, cell-based. To be noted: dose 0.5-10 µM, DDE = dose-dependent effect. In outline: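 A549 in DMEM/10% FBS, 7 × 10³ cells/well seeded, overnight at 37 °C, 5% CO₂; treated at 0.5, 1, 2.5, 5, 10 μM without light, buffer control, n = 6. After 24 h, MTT added to a final 0.5 mg mL⁻¹ for 4 h; formazan dissolved in DMSO, A570 read with 660 nm reference; % dead cells calculated against vehicle control.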

Series [15] can be described thus: Drug uptake in blood of iv dosed Swiss mouse infected with mouse HSDM1C1 cells administered with radiolabeled Gallium-68 measured after 30 mins. The format is ADME, organism-based. To be noted: in vivo, 0.5 h. The gist of the method:
as §1

Series [16] concerns A549. As to the kind of experiment: Cytotoxicity against human A549 cells assessed as cell growth inhibition incubated for 24 hrs under light exposure by MTT assay. It counts as functional, cell-based. To be noted: A549, 24 h. The gist of the method: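 Photocytotoxicity IC₅₀ determination in A549 cells: 6 h compound exposure at 0.1, 0.5, 1, 2.5, 5.0, 10.0, 20.0 μM, then LED light dose of 0.02 kJ cm⁻² and 18 h post-irradiation incubation before MTT read-out. % cell death plotted against log concentration (nM) to derive IC₅₀.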

In series [17] the test system is A549. The series is described as follows: Cytotoxicity against human A549 cells assessed as cell growth inhibition at 1 uM incubated for 24 hrs under light exposure by MTT assay. It counts as functional, cell-based. The gist of the method: as §2

A word on the logP: it is a log measure of how a compound divides between an organic and an aqueous phase. A high value points to higher lipophilicity. Broadly, the IC50 is the point on the concentration scale where inhibition reaches its midpoint. Consider `O=C(O)COc1ccc(-c2c3nc(c(-c4ccc(OCC(=O)O)cc4)c4ccc([nH]4)c(-c4ccc(OCC(=O)O)cc4)c4nc(c(-c5ccc(O)cc5)c5ccc2[nH]5)C=C4)C=C3)cc1`, for which the Ct in series [1] came out at 2.45%; in series [2], 5.52%; in series [4] it was 23.46%; in [6], 3.35%; in [7], 15.11%; in [8] it was 8.87%. Also, the Ct in [9] is listed as 5.33%; in [10] it was 3.23%; in series [11] it was 2.53%; in [12], 4.78%; in series [13], 6.87%; in [15], 9.97%. In addition, the outcome in series [3] and in [17] was Active. Further, the logP in [5] is -1.54. Also, in [14], the Activity entry was “Dde”. Moreover, the IC50 in series [16] is 5.65 µM.
